Results taken from ChEMBL document CHEMBL4689842, “EUbOPEN Chemogenomics Library wave 1” (2021).
Values joined by “and” are separate entries in the source; they are usually repeats but may differ in a detail not shown here. Identical values can stand only once.

How the values were obtained:
Assay type in all cases: toxicity, cell-based
Fibroblast [1] = assay: Multiplex assay against human fibroblast; settings: 10 µM, compound concentration 10 uM
Summary of the method: (§1)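 Per cents of healthy-nucleus cells form the tubulin, mitochondrial-mass and membrane-permeability phenotype values. Live cells were stained at seeding with Hoechst33342, BioTracker Green Microtubule Cytoskeleton Dye, MitoTracker Red and Annexin V Alexa Fluor 680. After compound addition they were imaged on a CQ1 microscope at 37°C and 5% CO2, and CellPathfinder machine-learning gating split them into Hoechst high-intensity objects or normal cells, normal cells into healthy, pyknosed or fragmented nuclei, and pyknosed cells into mitotic or apoptotic.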

HEK-293T [2] = assay: Multiplex assay against HEK293T; settings: human, 10 µM, compound concentration 10 uM; summary of the method: as §1;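 as to Population Tubulin-Different-Phenotype (%): share of the cells with healthy nuclei that show this phenotype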
U2OS [3] = assay: Multiplex assay against U2OS; settings: human, 10 µM, compound concentration 10 uM; summary of the method: as §1
HEK-293T [4] = assay: Incucyte cell viability with HEK293T; settings: human, 10 µM, compound concentration 10 uM; also: filed as whole numbers so only -1 and 0 and 1 occur
Fibroblast [5] = assay: Incucyte cell viability with human fibroblast; settings: 10 µM, compound concentration 10 uM; also: filed as whole numbers so only -1 and 0 and 1 occur
U2OS [6] = assay: Incucyte cell viability with U2OS; settings: human, 10 µM, compound concentration 10 uM; also: filed as whole numbers so only -1 and 0 and 1 occur
[7] = 0 h, replicate number 1, timepoint 0 hours
[8] = 6 h, replicate number 1, timepoint 6 hours
[9] = 12 h, replicate number 1, timepoint 12 hours
[10] = 18 h, replicate number 1, timepoint 18 hours
[11] = 24 h, replicate number 1, timepoint 24 hours

O=C(O)c1ccc2c(c1)nc(Nc1cccc(Cl)c1)c1ccncc12 [SILMITASERTIB]
Population Apoptotic (%) (Fibroblast [1]; 12 h, replicate 1): 75% and 73%
Population Fragmented Nuclei (%) (Fibroblast [1]; 12 h, replicate 1): 29% and 31%
Population Healthy Nuclei (%) (Fibroblast [1]; 12 h, replicate 1): 56% and 60%
Population Hoechst High Intensity Objects (%) (Fibroblast [1]; 12 h, replicate 1): 20% and 12%
Population Membrane Permeable-Phenotype (%) (Fibroblast [1]; 12 h, replicate 1): 10% and 4%
Population Mitochondria Different-Phenotype (%) (Fibroblast [1]; 12 h, replicate 1): 2% and 3%
Population Mitotic Cells (%) (Fibroblast [1]; 12 h, replicate 1): 25% and 26%
Population Normal (%) (Fibroblast [1]; 12 h, replicate 1): 79% and 87%
Population Pyknosed Nuclei (%) (Fibroblast [1]; 12 h, replicate 1): 14% and 7%
Population Tubulin-Different-Phenotype (%) (Fibroblast [1]; 12 h, replicate 1): 6% and 4%
Total Cell Count (Fibroblast [1]; 12 h, replicate 1): 314 and 234
Population Apoptotic (%) (Fibroblast [1]; 12 h, replicate 2): 33% and 60%
Population Fragmented Nuclei (%) (Fibroblast [1]; 12 h, replicate 2): 60% and 64%
Population Healthy Nuclei (%) (Fibroblast [1]; 12 h, replicate 2): 33% and 25%
Population Hoechst High Intensity Objects (%) (Fibroblast [1]; 12 h, replicate 2): 30% and 32%
Population Membrane Permeable-Phenotype (%) (Fibroblast [1]; 12 h, replicate 2): 17% and 15%
Population Mitochondria Different-Phenotype (%) (Fibroblast [1]; 12 h, replicate 2): 11% and 7%
Population Mitotic Cells (%) (Fibroblast [1]; 12 h, replicate 2): 66% and 40%
Population Normal (%) (Fibroblast [1]; 12 h, replicate 2): 69% and 67%
Population Pyknosed Nuclei (%) (Fibroblast [1]; 12 h, replicate 2): 5% and 9%
Population Tubulin-Different-Phenotype (%) (Fibroblast [1]; 12 h, replicate 2): 29% and 23%
Total Cell Count (Fibroblast [1]; 12 h, replicate 2): 73 and 76
Population Apoptotic (%) (Fibroblast [1]; 24 h, replicate 1): 53%
Population Fragmented Nuclei (%) (Fibroblast [1]; 24 h, replicate 1): 32% and 26%
Population Healthy Nuclei (%) (Fibroblast [1]; 24 h, replicate 1): 53% and 60%
Population Hoechst High Intensity Objects (%) (Fibroblast [1]; 24 h, replicate 1): 19% and 17%
Population Membrane Permeable-Phenotype (%) (Fibroblast [1]; 24 h, replicate 1): 5%
Population Mitochondria Different-Phenotype (%) (Fibroblast [1]; 24 h, replicate 1): 2%
Population Mitotic Cells (%) (Fibroblast [1]; 24 h, replicate 1): 46%
Population Normal (%) (Fibroblast [1]; 24 h, replicate 1): 80% and 82%
Population Pyknosed Nuclei (%) (Fibroblast [1]; 24 h, replicate 1): 14% and 13%
Total Cell Count (Fibroblast [1]; 24 h, replicate 1): 314 and 235
Population Apoptotic (%) (Fibroblast [1]; 24 h, replicate 2): 66% and 50%
Population Fragmented Nuclei (%) (Fibroblast [1]; 24 h, replicate 2): 62%
Population Healthy Nuclei (%) (Fibroblast [1]; 24 h, replicate 2): 26% and 29%
Population Hoechst High Intensity Objects (%) (Fibroblast [1]; 24 h, replicate 2): 27% and 33%
Population Membrane Permeable-Phenotype (%) (Fibroblast [1]; 24 h, replicate 2): 14% and 6%
Population Mitotic Cells (%) (Fibroblast [1]; 24 h, replicate 2): 33% and 50%
Population Normal (%) (Fibroblast [1]; 24 h, replicate 2): 72% and 66%
Population Pyknosed Nuclei (%) (Fibroblast [1]; 24 h, replicate 2): 11% and 7%
Population Tubulin-Different-Phenotype (%) (Fibroblast [1]; 24 h, replicate 2): 21% and 31%
Total Cell Count (Fibroblast [1]; 24 h, replicate 2): 73 and 81
Population Apoptotic (%) (HEK-293T [2]; 12 h, replicate 1): 24% and 17%
Population Fragmented Nuclei (%) (HEK-293T [2]; 12 h, replicate 1): 14% and 17%
Population Healthy Nuclei (%) (HEK-293T [2]; 12 h, replicate 1): 67% and 65%
Population Hoechst High Intensity Objects (%) (HEK-293T [2]; 12 h, replicate 1): 10% and 15%
Population Membrane Permeable-Phenotype (%) (HEK-293T [2]; 12 h, replicate 1): 8% and 6%
Population Mitochondria Different-Phenotype (%) (HEK-293T [2]; 12 h, replicate 1): 5% and 4%
Population Mitotic Cells (%) (HEK-293T [2]; 12 h, replicate 1): 76% and 82%
Population Normal (%) (HEK-293T [2]; 12 h, replicate 1): 89% and 84%
Population Pyknosed Nuclei (%) (HEK-293T [2]; 12 h, replicate 1): 17%
Population Tubulin-Different-Phenotype (%) (HEK-293T [2]; 12 h, replicate 1): 7% and 6%
Total Cell Count (HEK-293T [2]; 12 h, replicate 1): 624 and 579
Population Apoptotic (%) (HEK-293T [2]; 12 h, replicate 2): 11% and 7%
Population Fragmented Nuclei (%) (HEK-293T [2]; 12 h, replicate 2): 8% and 10%
Population Healthy Nuclei (%) (HEK-293T [2]; 12 h, replicate 2): 84% and 85%
Population Hoechst High Intensity Objects (%) (HEK-293T [2]; 12 h, replicate 2): 3% and 2%
Population Membrane Permeable-Phenotype (%) (HEK-293T [2]; 12 h, replicate 2): 4% and 1%
Population Mitochondria Different-Phenotype (%) (HEK-293T [2]; 12 h, replicate 2): 9%
Population Mitotic Cells (%) (HEK-293T [2]; 12 h, replicate 2): 88% and 92%
Population Normal (%) (HEK-293T [2]; 12 h, replicate 2): 96% and 97%
Population Pyknosed Nuclei (%) (HEK-293T [2]; 12 h, replicate 2): 6% and 3%
Total Cell Count (HEK-293T [2]; 12 h, replicate 2): 1391 and 1841
Population Apoptotic (%) (HEK-293T [2]; 24 h, replicate 1): 28% and 16%
Population Fragmented Nuclei (%) (HEK-293T [2]; 24 h, replicate 1): 14%
Population Healthy Nuclei (%) (HEK-293T [2]; 24 h, replicate 1): 77% and 74%
Population Hoechst High Intensity Objects (%) (HEK-293T [2]; 24 h, replicate 1): 6% and 14%
Population Membrane Permeable-Phenotype (%) (HEK-293T [2]; 24 h, replicate 1): 10%
Population Mitochondria Different-Phenotype (%) (HEK-293T [2]; 24 h, replicate 1): 5% and 3%
Population Mitotic Cells (%) (HEK-293T [2]; 24 h, replicate 1): 71% and 84%
Population Normal (%) (HEK-293T [2]; 24 h, replicate 1): 93% and 85%
Population Pyknosed Nuclei (%) (HEK-293T [2]; 24 h, replicate 1): 8% and 9%
Population Tubulin-Different-Phenotype (%) (HEK-293T [2]; 24 h, replicate 1): 5% and 15%
Total Cell Count (HEK-293T [2]; 24 h, replicate 1): 718 and 592
Population Apoptotic (%) (HEK-293T [2]; 24 h, replicate 2): 9% and 4%
Population Fragmented Nuclei (%) (HEK-293T [2]; 24 h, replicate 2): 15% and 30%
Population Healthy Nuclei (%) (HEK-293T [2]; 24 h, replicate 2): 79% and 67%
Population Hoechst High Intensity Objects (%) (HEK-293T [2]; 24 h, replicate 2): 7% and 4%
Population Membrane Permeable-Phenotype (%) (HEK-293T [2]; 24 h, replicate 2): 9% and 4%
Population Mitochondria Different-Phenotype (%) (HEK-293T [2]; 24 h, replicate 2): 6% and 0%
Population Mitotic Cells (%) (HEK-293T [2]; 24 h, replicate 2): 90% and 95%
Population Normal (%) (HEK-293T [2]; 24 h, replicate 2): 92% and 95%
Population Pyknosed Nuclei (%) (HEK-293T [2]; 24 h, replicate 2): 4% and 1%
Total Cell Count (HEK-293T [2]; 24 h, replicate 2): 1562 and 3163
Population Apoptotic (%) (U2OS [3]; 12 h, replicate 1): 50% and 36%
Population Fragmented Nuclei (%) (U2OS [3]; 12 h, replicate 1): 5%
Population Healthy Nuclei (%) (U2OS [3]; 12 h, replicate 1): 87% and 85%
Population Hoechst High Intensity Objects (%) (U2OS [3]; 12 h, replicate 1): 4%
Population Membrane Permeable-Phenotype (%) (U2OS [3]; 12 h, replicate 1): 11% and 8%
Population Mitotic Cells (%) (U2OS [3]; 12 h, replicate 1): 50% and 63%
Population Normal (%) (U2OS [3]; 12 h, replicate 1): 95%
Population Pyknosed Nuclei (%) (U2OS [3]; 12 h, replicate 1): 7%
Population Tubulin-Different-Phenotype (%) (U2OS [3]; 12 h, replicate 1): 19% and 32%
Total Cell Count (U2OS [3]; 12 h, replicate 1): 163 and 151
Population Apoptotic (%) (U2OS [3]; 12 h, replicate 2): 33%
Population Fragmented Nuclei (%) (U2OS [3]; 12 h, replicate 2): 6% and 8%
Population Healthy Nuclei (%) (U2OS [3]; 12 h, replicate 2): 90%
Population Hoechst High Intensity Objects (%) (U2OS [3]; 12 h, replicate 2): 6% and 13%
Population Membrane Permeable-Phenotype (%) (U2OS [3]; 12 h, replicate 2): 10% and 4%
Population Mitochondria Different-Phenotype (%) (U2OS [3]; 12 h, replicate 2): 27% and 26%
Population Mitotic Cells (%) (U2OS [3]; 12 h, replicate 2): 66%
Population Normal (%) (U2OS [3]; 12 h, replicate 2): 93% and 86%
Population Pyknosed Nuclei (%) (U2OS [3]; 12 h, replicate 2): 2% and 4%
Population Tubulin-Different-Phenotype (%) (U2OS [3]; 12 h, replicate 2): 31% and 18%
Total Cell Count (U2OS [3]; 12 h, replicate 2): 140 and 110
Population Apoptotic (%) (U2OS [3]; 24 h, replicate 1): 23% and 50%
Population Fragmented Nuclei (%) (U2OS [3]; 24 h, replicate 1): 9% and 4%
Population Healthy Nuclei (%) (U2OS [3]; 24 h, replicate 1): 82% and 91%
Population Hoechst High Intensity Objects (%) (U2OS [3]; 24 h, replicate 1): 1% and 3%
Population Membrane Permeable-Phenotype (%) (U2OS [3]; 24 h, replicate 1): 14% and 6%
Population Mitochondria Different-Phenotype (%) (U2OS [3]; 24 h, replicate 1): 20% and 35%
Population Mitotic Cells (%) (U2OS [3]; 24 h, replicate 1): 76% and 50%
Population Normal (%) (U2OS [3]; 24 h, replicate 1): 98% and 96%
Population Pyknosed Nuclei (%) (U2OS [3]; 24 h, replicate 1): 8% and 4%
Population Tubulin-Different-Phenotype (%) (U2OS [3]; 24 h, replicate 1): 33% and 35%
Total Cell Count (U2OS [3]; 24 h, replicate 1): 208 and 206
Population Apoptotic (%) (U2OS [3]; 24 h, replicate 2): 25% and 11%
Population Fragmented Nuclei (%) (U2OS [3]; 24 h, replicate 2): 8%
Population Healthy Nuclei (%) (U2OS [3]; 24 h, replicate 2): 83% and 76%
Population Hoechst High Intensity Objects (%) (U2OS [3]; 24 h, replicate 2): 4%
Population Membrane Permeable-Phenotype (%) (U2OS [3]; 24 h, replicate 2): 10% and 5%
Population Mitochondria Different-Phenotype (%) (U2OS [3]; 24 h, replicate 2): 41%
Population Mitotic Cells (%) (U2OS [3]; 24 h, replicate 2): 75% and 88%
Population Normal (%) (U2OS [3]; 24 h, replicate 2): 95%
Population Pyknosed Nuclei (%) (U2OS [3]; 24 h, replicate 2): 7% and 14%
Population Tubulin-Different-Phenotype (%) (U2OS [3]; 24 h, replicate 2): 31% and 30%
Total Cell Count (U2OS [3]; 24 h, replicate 2): 168 and 127
Growth Rate (HEK-293T [4]; [7]): 0
Growth Rate (HEK-293T [4]; [8]): 0
Growth Rate (HEK-293T [4]; [9]): 0
Growth Rate (HEK-293T [4]; [10]): 0
Growth Rate (HEK-293T [4]; [11]): 0
Growth Rate (Fibroblast [5]; [7]): 0
Growth Rate (Fibroblast [5]; [9]): 1
Growth Rate (Fibroblast [5]; [10]): 0
Growth Rate (Fibroblast [5]; 18 h, replicate number 2, timepoint 18 hours): 1
Growth Rate (Fibroblast [5]; [11]): 0
Growth Rate (Fibroblast [5]; 24 h, replicate number 2, timepoint 24 hours): 1
Growth Rate (U2OS [6]; [7]): 0
Growth Rate (U2OS [6]; 0 h, replicate number 2, timepoint 0 hours): 1
Growth Rate (U2OS [6]; [8]): 1
Growth Rate (U2OS [6]; 6 h, replicate number 2, timepoint 6 hours): 0
Growth Rate (U2OS [6]; [9]): 0
Growth Rate (U2OS [6]; [10]): 0
Growth Rate (U2OS [6]; [11]): 0
